Results reported in paper PMC5970367 (Chembiochem : a European journal of chemical biology, 2017).
Like-named read-outs stand apart in the source and are kept apart here.

Tests used:
[1] = test system: 5′-fluorescein labeled HCV SLIIb; details: pseudo Michaelis-Menten, fluorescence; ref 4d; cited from earlier work
[2] = test system: 5′-fluorescein labeled HCV SLIIb; assay: Reaction kinetics via fluorescence; assay type: biochemical, hepatitis C virus; details: pseudo Michaelis-Menten, catalytic efficiency
Summary of the method: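 Copper–peptide complexes were formed at 1.1:1 peptide:Cu. Each complex was added to 333 nM 5′-fluorescein-SLIIb with 1 mM ascorbic acid and 1 mM H2O2 in 20 mM HEPES (pH 7.4, 100 mM NaCl) at 25 °C. Fluorescence loss was followed at ex 491/em 518 nm and converted to RNA concentration by a calibration curve. Initial velocities were plotted against catalyst concentration and fit to Michaelis–Menten to give KM and kcat. Values are the mean of ≥3 trials.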

[3] = test system: fluorescein-labeled IRES SLIIb; assay: Time-dependent MALDI-TOF mass spectrometry of SLIIb cleavage; assay type: biochemical, hepatitis C virus; details: for Initial Rate (%Overhang/min), 2′, 3′-cPO4: overhang 2′,3′-cyclic phosphates; for Initial Rate (%Overhang/min), 2′, 3′-cPO4 / Initial Rate (%Overhang/min), 3′-AL / Initial Rate (%Overhang/min), 3′-OH / Initial Rate (%Overhang/min), 3′-PO4 / Initial Rate (%Overhang/min), 3′-PGA / Initial Rate (%Overhang/min), 3′-PG / Initial Rate (%Overhang/min), 5′-AL / Initial Rate (%Overhang/min), 5′-GemDiol / Initial Rate (%Overhang/min), 5′-OH / Initial Rate (%Overhang/min), 5′-PO4 / Initial Rate (%Overhang/min), 5′-PPA: MALDI-TOF time dependence; for Initial Rate (%Overhang/min), 3′-AL: overhang 3′-aldehyde; for Initial Rate (%Overhang/min), 3′-OH: overhang 3′-hydroxyl; for Initial Rate (%Overhang/min), 3′-PO4: overhang 3′-phosphates; for Initial Rate (%Overhang/min), 3′-PGA: overhang 3′-phosphoglycaldehyde; for Initial Rate (%Overhang/min), 3′-PG: overhang 3′-phosphoglycolate; for Initial Rate (%Overhang/min), 5′-AL: overhang 5′-aldehyde; for Initial Rate (%Overhang/min), 5′-GemDiol: overhang 5′-geminal diol; for Initial Rate (%Overhang/min), 5′-OH: overhang 5′-hydroxyl; for Initial Rate (%Overhang/min), 5′-PO4: overhang 5′-phosphate; for Initial Rate (%Overhang/min), 5′-PPA: overhang 5′-phosphopropenal; for Relative Initial Rate (Normalized Intensity/min × 1000), position A6 / Relative Initial Rate (Normalized Intensity/min × 1000), position A15 / Relative Initial Rate (Normalized Intensity/min × 1000), position A19 / Relative Initial Rate (Normalized Intensity/min × 1000), position A27 / Relative Initial Rate (Normalized Intensity/min × 1000), position A30 / Relative Initial Rate (Normalized Intensity/min × 1000), position C10 / Relative Initial Rate (Normalized Intensity/min × 1000), position C33 / Relative Initial Rate (Normalized Intensity/min × 1000), position G5 / Relative Initial Rate (Normalized Intensity/min × 1000), position G9 / Relative Initial Rate (Normalized Intensity/min × 1000), position G11 / Relative Initial Rate (Normalized Intensity/min × 1000), position G28 / Relative Initial Rate (Normalized Intensity/min × 1000), position U12 / Relative Initial Rate (Normalized Intensity/min × 1000), position U14 / Relative Initial Rate (Normalized Intensity/min × 1000), position U25 / Relative Initial Rate (Normalized Intensity/min × 1000), position U26 / Relative Initial Rate (Normalized Intensity/min × 1000), position U29 / Relative Initial Rate (Normalized Intensity/min × 1000), position U31: 10 μM SLIIb, 10 μM copper-peptide
Summary of the method: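 Reactions contained 10 μM Fl-SLIIb, 10 μM Cu–peptide, 1 mM ascorbate and 1 mM H2O2, and were sampled at 2–180 min. They were quenched on ice, C18-desalted, and analysed by negative-ion reflectron MALDI-TOF (HPA/ammonium citrate matrix, ≥1000 shots). Peaks with m/z >1500 and S/N >5 were assigned against expected product masses. Products were summed per overhang type and expressed as a fraction at each time point. Initial rate was taken from the linear region (first ~40 min).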

[4] = test system: fluorescein-labelled SLIIb; assay: Reaction rates monitored by agarose gel electrophoresis; assay type: biochemical, hepatitis C virus; details: addition of complex to SLIIb

Row | Substance | kcat/KM [2] | Initial Rate (%Overhang/min), 2′, 3′-cPO4 [3] | Initial Rate (%Overhang/min), 3′-AL [3] | Initial Rate (%Overhang/min), 3′-OH [3] | Initial Rate (%Overhang/min), 3′-PO4 [3] | Initial Rate (%Overhang/min), 3′-PGA [3] | Initial Rate (%Overhang/min), 3′-PG [3] | Initial Rate (%Overhang/min), 5′-AL [3] | Initial Rate (%Overhang/min), 5′-GemDiol [3] | Initial Rate (%Overhang/min), 5′-OH [3] | Initial Rate (%Overhang/min), 5′-PO4 [3] | Initial Rate (%Overhang/min), 5′-PPA [3] | Relative Initial Rate (Normalized Intensity/min × 1000), position A6 [3] | Relative Initial Rate (Normalized Intensity/min × 1000), position A15 [3] | Relative Initial Rate (Normalized Intensity/min × 1000), position A19 [3] | Relative Initial Rate (Normalized Intensity/min × 1000), position A27 [3] | Relative Initial Rate (Normalized Intensity/min × 1000), position A30 [3] | Relative Initial Rate (Normalized Intensity/min × 1000), position C10 [3] | Relative Initial Rate (Normalized Intensity/min × 1000), position C33 [3] | Relative Initial Rate (Normalized Intensity/min × 1000), position G5 [3] | also measured
1 | GGhyrfk-Cu [2-Cu] |  |  |  |  |  |  |  |  |  |  |  |  |  |  |  |  |  |  |  |  | Km [1]: 7.9 ± 1.2 µM; kcat [1]: 0.14 ± 0.01 min⁻¹; kcat/KM [1]: 0.018 µM⁻¹ min⁻¹
2 | GGHYRAK-Cu [6-Cu] | 0.001 µM⁻¹ min⁻¹ | 0.7 ± 0.1 %Overhang/min | 0.8 ± 0.1 %Overhang/min | 0.1 ± 0.1 %Overhang/min | 0.7 ± 0.2 %Overhang/min | 0.6 ± 0.1 %Overhang/min | 1.2 ± 0.1 %Overhang/min | 0.8 ± 0.1 %Overhang/min | 0.9 ± 0.3 %Overhang/min | 1.2 ± 0.3 %Overhang/min | 1.2 ± 0.2 %Overhang/min | 1.9 ± 0.1 %Overhang/min | 1.7 ± 0.5 Normalized Intensity/min × 1000 | <1 Normalized Intensity/min × 1000 | - ^a | - ^a | 2.4 ± 0.3 Normalized Intensity/min × 1000 | - ^a | 1.4 ± 0.5 Normalized Intensity/min × 1000 | - ^a | Relative Initial Rate (Normalized Intensity/min × 1000), position G9 [3]: - ^a; Relative Initial Rate (Normalized Intensity/min × 1000), position G11 [3]: <1 Normalized Intensity/min × 1000; Relative Initial Rate (Normalized Intensity/min × 1000), position G28 [3]: 2.3 ± 1.6 Normalized Intensity/min × 1000; Relative Initial Rate (Normalized Intensity/min × 1000), position U12 [3]: - ^a; Relative Initial Rate (Normalized Intensity/min × 1000), position U14 [3]: <1 Normalized Intensity/min × 1000; Relative Initial Rate (Normalized Intensity/min × 1000), position U25 [3]: - ^a; Relative Initial Rate (Normalized Intensity/min × 1000), position U26 [3]: - ^a; Relative Initial Rate (Normalized Intensity/min × 1000), position U29 [3]: - ^a; Relative Initial Rate (Normalized Intensity/min × 1000), position U31 [3]: - ^a
3 | GGHYRFA-Cu [7-Cu] | 0.025 µM⁻¹ min⁻¹ | 0.1 ± 0.1 %Overhang/min | 0.8 ± 0.1 %Overhang/min | 0.4 ± 0.1 %Overhang/min | 0.1 ± 0.1 %Overhang/min | 0.6 ± 0.2 %Overhang/min | 0.2 ± 0.1 %Overhang/min | 1.5 ± 0.5 %Overhang/min | 0.2 ± 0.1 %Overhang/min | 1.1 ± 0.2 %Overhang/min | 0.5 ± 0.2 %Overhang/min | 0.5 ± 0.1 %Overhang/min | - ^a | - ^a | 0.8 ± 0.4 Normalized Intensity/min × 1000 | - ^a | 1.0 ± 0.4 Normalized Intensity/min × 1000 | - ^a | - ^a | - ^a | Relative Initial Rate (Normalized Intensity/min × 1000), position G9 [3]: <1 Normalized Intensity/min × 1000; Relative Initial Rate (Normalized Intensity/min × 1000), position G11 [3]: 1.6 ± 0.7 Normalized Intensity/min × 1000; Relative Initial Rate (Normalized Intensity/min × 1000), position G28 [3]: - ^a; Relative Initial Rate (Normalized Intensity/min × 1000), position U12 [3]: <1 Normalized Intensity/min × 1000; Relative Initial Rate (Normalized Intensity/min × 1000), position U14 [3]: - ^a; Relative Initial Rate (Normalized Intensity/min × 1000), position U25 [3]: <1 Normalized Intensity/min × 1000; Relative Initial Rate (Normalized Intensity/min × 1000), position U26 [3]: <1 Normalized Intensity/min × 1000; Relative Initial Rate (Normalized Intensity/min × 1000), position U29 [3]: 2.9 ± 0.6 Normalized Intensity/min × 1000; Relative Initial Rate (Normalized Intensity/min × 1000), position U31 [3]: - ^a
4 | GGHKRFK-Cu [11-Cu] | 0.022 µM⁻¹ min⁻¹ |  |  |  |  |  |  |  |  |  |  |  |  |  |  |  |  |  |  |  | precipitation from solution on addition to SLIIb [4]: significant precipitation
